{
  "source": "paper PMC4934660",
  "about": "(Investigational new drugs, 2014)",
  "key": {"BxPC-3": {"test_system": "BxPC-3", "test": "TUNEL, BxPC-3", "type": "cell-based, human", "settings": "2.4 μg/mL, 24 hours (method), flow cytometry, average of 3 experiments", "outline": "(§1)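 Cells (BxPC-3 and PANC-1 in complete RPMI with 10% FBS; MIA PaCa-2 in DMEM with 5% horse serum plus 10% FBS) were seeded at 500,000 per 6-well well and adhered overnight. They received 2.4 μg/mL test compound or vehicle for 24 h, then were trypsinized, fixed (4% paraformaldehyde) and ethanol-permeabilized. TdT/fluorescein-12-dUTP labelling ran 60 min at 37°C, stopped with 20mM EDTA. Flow cytometry, 20,000 events; Student's t test vs vehicle.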"}, "IKKα": {"test_system": "IKKα", "test": "Intracellular staining, IKKα in AsPC-1", "type": "cell-based, human", "settings": "2.4 μM, 6 hours, flow cytometry, average of 3 experiments, vs vehicle"}, "IL-8": {"test_system": "IL-8", "test": "IL-8 ELISA, AsPC-1", "type": "cell-based, human", "settings": "2.4 μg/mL, 6 hours, compared to controls, significant, average of 3 experiments"}, "A549 NFκB-luc cell line": {"test_system": "A549 NFκB-luc cell line", "test": "Cytotoxicity in A549/NFκB-luc reporter cell line", "type": "cell-based", "settings": "6 hours treatment", "outline": "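A549 cells stably carrying an NFκB-driven luciferase reporter, kept in DMEM with 10% FBS, penicillin/streptomycin and 100 μg/mL hygromycin B. Plated at 5 x 10^4 cells/well and allowed to adhere. Given 100 ng/ml TNF-α plus test compound (serial dilutions 0.00013–5 μg/mL) or vehicle for 6 h. Detergent-lysed; lysate equilibrated 30 min with ethidium bromide; fluorescence read at ex 340/em 590 nm.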"}, "PANC-1": {"test_system": "PANC-1", "test": "TUNEL, PANC-1", "type": "cell-based, human", "settings": "2.4 μg/mL, 24 hours (method), flow cytometry, average of 3 experiments", "outline": "as §1"}, "phosphorylated Elk": {"test_system": "phosphorylated Elk", "test": "Intracellular staining, phosphorylated Elk in AsPC-1", "type": "cell-based, human", "settings": "2.4 μM, 6 hours, flow cytometry, average of 3 experiments, vs vehicle"}, "MIA PaCa2": {"test_system": "MIA PaCa2", "test": "TUNEL, MIA PaCa-2", "type": "cell-based, human", "settings": "2.4 μg/mL, 24 hours (method), flow cytometry, average of 3 experiments", "outline": "as §1"}, "MIA PaCa-2": {"test_system": "MIA PaCa-2", "test": "Markers of apoptosis", "type": "cell-based, human", "settings": "2.4 μg/mL, with the assays used", "outline": "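Caspase-3/7 luminescence. MIA PaCa-2 cells in DMEM with 5% horse serum and 10% FBS. 10,000 cells/well, adhered overnight, then given 2.4 μg/mL test compound or vehicle for 1, 3, 6 or 24 h. Equal volume of pro-luminescent DEVD substrate added, 30–60 min at RT with shaking, luminescence read. Expressed as fold over vehicle; Student's t test.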"}, "IRAK": {"test_system": "IRAK", "test": "Intracellular staining, IRAK in AsPC-1", "type": "cell-based, human", "settings": "2.4 μM, 6 hours, flow cytometry, average of 3 experiments, vs vehicle"}, "[1]": {"test_system": "phosphorylated GSK3β Ser9", "test": "Intracellular staining, phosphorylated GSK3β in AsPC-1", "type": "cell-based, human", "settings": "2.4 μM, 6 hours, flow cytometry, average of 3 experiments, not statistically significant (student's T test)", "outline": "(§2)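 AsPC-1 cells (complete RPMI, 10% FBS, 37°C, 5% CO2) were exposed 6 h to test compound or vehicle control. They were trypsinized, fixed in 4% paraformaldehyde and permeabilized with ice-cold ethanol. Unconjugated primary antibody to the phospho-epitope (or rabbit IgG isotype) was applied 1 h RT, then PE-conjugated secondary 30 min RT. Flow cytometry, 20,000 events; Student's t test vs vehicle on the mean of 3 experiments.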"}, "TLR-1": {"test_system": "TLR-1", "test": "Intracellular staining, TLR-1 in AsPC-1", "type": "cell-based, human", "settings": "2.4 μM, 6 hours, flow cytometry, average of 3 experiments, vs vehicle"}, "[2]": {"test_system": "phosphorylated cyclin D1 Thr 286", "test": "Intracellular staining, phosphorylated cyclin D1 in AsPC-1", "type": "cell-based, human", "settings": "2.4 μM, 6 hours, flow cytometry, average of 3 experiments, not statistically significant (student's T test)", "outline": "as §2"}, "[3]": {"test_system": "phosphorylated Fos Ser 32", "test": "Intracellular staining, phosphorylated Fos in AsPC-1", "type": "cell-based, human", "settings": "2.4 μM, 6 hours, flow cytometry, average of 3 experiments, vs vehicle"}, "[4]": {"test_system": "TNF-related apoptosis-inducing ligand (TRAIL)", "test": "Intracellular staining, TRAIL in AsPC-1", "type": "cell-based, human", "settings": "2.4 μM, 6 hours, flow cytometry, average of 3 experiments, vs vehicle"}, "[5]": {"test_system": "phosphorylated (active) NFκB p65 (pS529)", "test": "Intracellular staining, phosphorylated NFκB p65", "type": "cell-based, human", "settings": "AsPC-1; 2.4 μg/mL; 6 hours; flow cytometry; vs vehicle control; average of 3 experiments; student's T test", "outline": "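AsPC-1 cells were treated 6 h with 2.4 μg/mL test compound or vehicle control. After trypsinization, 4% paraformaldehyde fixation and ice-cold ethanol permeabilization, cells were stained directly 1 h RT with PE-conjugated mouse anti-NFκB p65 (pS529) or mouse IgG isotype; no secondary. Gates were set against the isotype. Flow cytometry, 20,000 events; Student's t test vs vehicle, mean of 3 experiments.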"}, "TNFAIP3": {"test_system": "TNFAIP3", "test": "Intracellular staining, TNFAIP3 in AsPC-1", "type": "cell-based, human", "settings": "2.4 μM, 6 hours, flow cytometry, average of 3 experiments, vs vehicle"}, "HUVEC cells": {"test_system": "HUVEC cells", "test": "Endothelial tube formation assay", "type": "cell-based", "settings": "single experiment, preliminary, data not shown"}, "[6]": {"test_system": "phosphorylated Akt Ser 473", "test": "Intracellular staining, phosphorylated AKT in AsPC-1", "type": "cell-based, human", "settings": "2.4 μM, 6 hours, flow cytometry, average of 3 experiments, not statistically significant (student's T test)", "outline": "as §2"}, "phosphorylated Jun Ser73": {"test_system": "phosphorylated Jun Ser73", "test": "Intracellular staining, phosphorylated Jun in AsPC-1", "type": "cell-based, human", "settings": "2.4 μM, 6 hours, flow cytometry, average of 3 experiments, vs vehicle"}, "TLR-3": {"test_system": "TLR-3", "test": "Intracellular staining, TLR-3 in AsPC-1", "type": "cell-based, human", "settings": "2.4 μM, 6 hours, flow cytometry, average of 3 experiments, vs vehicle"}},
  "data": [
    {"smiles": "COc1ccc(/C=C/CCCC[C@H](C)[C@H](O)[C@@H](O)[C@H]2NC(=O)CC3(O)NC(=O)CC3NC(=O)C[C@@H](O)CNC(=O)CN(C)C(=O)[C@@H](Cc3c(C(=O)O)[nH]c4ccccc34)NC(=O)CNC(=O)[C@H]2O)cc1", "note": "(some centres unmarked) [microsclerodermin A]", "values": [
      {"measurement": "Apoptosis (TUNEL DNA fragmentation)", "setting": "BxPC-3", "result": "induced statistically significant apoptosis"},
      {"measurement": "Change in protein level, IKKα", "setting": "IKKα", "result": "no changes at the protein level"},
      {"measurement": "Increase in IL-8 production", "setting": "IL-8", "result": "about 2.5 fold"},
      {"measurement": "Cytotoxicity in reporter cell line (in words)", "setting": "A549 NFκB-luc cell line", "result": "little or no cytotoxicity"},
      {"measurement": "Apoptosis (TUNEL DNA fragmentation)", "setting": "PANC-1", "result": "induced statistically significant apoptosis"},
      {"measurement": "Change in expression, phosphorylated Elk", "setting": "phosphorylated Elk", "result": "No significant changes"},
      {"measurement": "DNA fragmentation (TUNEL)", "setting": "MIA PaCa2", "result": "not detected"},
      {"measurement": "Markers of apoptosis", "setting": "MIA PaCa-2", "result": "no markers of apoptosis were seen"},
      {"measurement": "Change in expression, IRAK", "setting": "IRAK", "result": "No significant changes"},
      {"measurement": "Level of phosphorylated (inactive) GSK3β", "setting": "[1]", "result": "increased"},
      {"measurement": "Change in expression, TLR-1", "setting": "TLR-1", "result": "No significant changes"},
      {"measurement": "Level of phosphorylated cyclin D1", "setting": "[2]", "result": "increased"},
      {"measurement": "Level of phosphorylated Fos", "setting": "[3]", "result": "statistically significantly upregulated"},
      {"measurement": "Change in expression, TRAIL", "setting": "[4]", "result": "No significant changes"},
      {"measurement": "Levels of phosphorylated (active) NFκB p65 (pS529)", "setting": "[5]", "result": "significantly reduced"},
      {"measurement": "Change in protein level, TNFAIP3", "setting": "TNFAIP3", "result": "no changes at the protein level"},
      {"measurement": "Endothelial tube formation", "setting": "HUVEC cells", "result": "decreased tube formation"},
      {"measurement": "Level of phosphorylated AKT", "setting": "[6]", "result": "increased"},
      {"measurement": "Level of phosphorylated Jun", "setting": "phosphorylated Jun Ser73", "result": "statistically significantly upregulated"},
      {"measurement": "Change in expression, TLR-3", "setting": "TLR-3", "result": "No significant changes"}
    ]}
  ]
}
